Screening results (PubChem BioAssay)
Shown are actives, neighbours in structure and some others; about 2.9% of the full set was active somewhere.
Vif inh: inhibitors of HIV Vif; hit rate 0.35% among 340,000; inhibition, % at 7.49 µM; HEK293T cells, Vif self-association by quenched fluorescence, imaging, 24 h; AID 602346; in the data active = inhibition above about 50%, passing the limit was not always enough
FGF22 binding: FGF22 (human) thermal shift binding | recombinant FGF22 thermal shift, SYPRO orange fluorescence; percent of sucrose octasulfate shift, DMSO zero | activity (Tm shift, normalised), % at 9.99 µM | hit rate 1.5% among 340,000 | AID 651658;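 active = mean Tm shift, scaled 0 neutral to 100 positive control, at about 1.3% or above, every replicate too, limit read from the data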
Target sequence (Q9HCT0 whole entry, looked up): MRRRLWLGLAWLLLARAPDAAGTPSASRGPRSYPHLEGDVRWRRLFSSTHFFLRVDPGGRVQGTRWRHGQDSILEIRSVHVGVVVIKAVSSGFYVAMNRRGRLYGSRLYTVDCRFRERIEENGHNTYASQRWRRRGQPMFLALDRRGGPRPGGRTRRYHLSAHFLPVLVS
PglD DTNB: blocks C. jejuni PglD acetyltransferase activity. hit rate 0.098% among 360,000. purified PglD enzyme, DTNB colorimetric CoA detection. AID 602405. inhibition, % at 12.5 µM; in the data active = inhibition above about 16%, passing the limit was not always enough
rRNA inh HTS: inhibitors of bacterial rRNA selective over humanized ribosomes. E. coli WT GFP vs humanized-ribosome RFP mutants, fluorescence, 24 h; hits give low values; DMSO median 0, no signal -100. GFP signal change (wild-type ribosome), % (concentration not given with the values). hit rate 1.6% among 350,000. AID 720706;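 active = significant combined selectivity score with lowered wild-type GFP, culture density cut under 30%, mutant RFP and density less affected; inactive = any of these conditions unmet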
PGC1a acetyl inh: lowers PGC1a acetylation signal in U2OS cells | hit rate 0.17% among 350,000 | AlphaScreen anti-acetyl-lysine; with virally co-expressed GCN5 acetyltransferase | inhibition, % at 15.6 µM;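 active = every replicate shows inhibition of at least 40%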;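 also: 0% = neutral control wells and 100% = positive control wells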
Cneo AK release: Cryptococcus neoformans lysis via adenylate kinase release; C. neoformans lysis, adenylate kinase release luminescence, 4 h; normalised: neutral wells 0, clomiphene wells 100; lysis activity, % at 15 µM; hit rate 0.2% among 360,000; AID 651654;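 active = mean lysis activity across replicates of at least 80%, whatever share of replicates individually reach that level; inactive = mean lysis activity below 80%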
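Assay system: C. neoformans cells. Amount: yeast cell density of 5 × 10^6 cells/mL. Technique: AK luminescence. Buffer or medium: YPD. Times: static 4 h at 37 °C with compound, 1 h detection. Dosing: single-point compound dose. Read-out: lysis from increased AK signal.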
An asterisk follows results filed as active; / = not tested or not shown.

SMILES	Vif inh	FGF22 binding	PglD DTNB	rRNA inh HTS	PGC1a acetyl inh	Cneo AK release
O=C(CCNC(=O)c1ccccc1)Nc1ccc(F)c(Cl)c1	1	44*	/	-2	/	/
CC1Cc2cc(/C=C3/SC(=S)NC3=O)ccc2O1 (stereo not drawn)	-6	0	-1	-20*	5	-4
COc1ccc(NC(=O)c2c(F)cccc2Cl)cc1S(=O)(=O)N1CCOCC1	2	43*	-2	5	1	-4
Cc1ccc(-c2nnc(Nc3ccc(CC(N)=O)cc3)c3ccccc23)cc1S(=O)(=O)NCC1CCCO1 (stereo not drawn)	7	0	/	-31*	-26	/
CCCc1nc2ccccc2c(=O)n1-c1c(C)n(C)n(-c2ccccc2)c1=O	18	/	-2	/	0	-1
C[C@H](CO)N1C[C@H](C)[C@@H](CN(C)S(=O)(=O)c2ccc(Cl)cc2)OCc2cnnn2CCCC1=O	/	0	4	0	5	-2
O=C(NCCCN=C1NS(=O)(=O)c2ccccc21)c1ccc(F)cc1	-15	0	-1	-3	1	-2
CC1CC(Nc2ccccc2)c2ccccc2N1C(=O)c1ccco1 (stereo not drawn)	2	0	-1	-28*	-23	-1
COc1ccc(OCCSc2nc3ccccc3c(=O)[nH]2)cc1	-1	/	-6	/	-4	-4
CCCCN1C(=O)C(O)(CC(=O)c2c(C)n[nH]c2C)c2cc(Br)ccc21 (stereo not drawn)	13	/	3	-21*	-3	/
COc1ccc(S(=O)(=O)N2CCN(CCOc3ccc(Br)cc3)CC2)cc1OC	-18	0	-1	1	9	-2
O=C1OCCC1=COCCCCCOC=C1CCOC1=O	71*	0	1	-2	0	1
CCOc1ccc2oc(-c3ccccc3)c(C(=O)O)c2c1	3	/	7	/	1	0
C[C@@H]1CCCCO[C@@H](CN(C)C(=O)Nc2ccc3c(c2)OCO3)[C@@H](C)CN([C@H](C)CO)C(=O)c2cc(NS(=O)(=O)c3ccccc3)ccc2O1	/	0	-1	5	1	5
Cc1ccc(N2NC(=O)/C(=C/c3ccc(-c4ccc(Cl)c(C(=O)O)c4)o3)C2=O)cc1	0	0	-3	15	-6	-2
C[C@@H]1CN([C@H](C)CO)C(=O)c2cc(NC(=O)Nc3ccc(C(F)(F)F)cc3)ccc2O[C@@H](C)CCCCO[C@H]1CN(C)C(=O)Nc1ccc(F)cc1	/	1.4*	3	-5	-11	-1
C[C@H](CO)N1C[C@H](C)[C@@H](CN(C)Cc2cccc(F)c2)Oc2ncc(C#CC(C)(C)O)cc2C1=O	/	/	/	-2	-9	/
O=C(CCN1CCCCC1)N[C@@H]1CC[C@@H](CCNS(=O)(=O)c2ccccc2)O[C@H]1CO	/	0	1	3	-11	26
O=C(/C=C/c1ccccc1[N+](=O)[O-])OCC(=O)c1ccccc1	3	0	/	-22*	6	/
NS(=O)(=O)c1ccc(NC(=O)c2ccc(S(=O)(=O)N3CCCCCC3)cc2)cc1	-12	0	-4	-20*	4	-1
COc1ccccc1OCC(=O)Nc1ccc(S(=O)(=O)N2CCCC2)cc1	76*	0	0	-11	15	0
CC(C)c1ccc(C(=O)OCC(=O)c2c(N)n(C)c(=O)n(C)c2=O)cc1	7	-1	-1	10	-7	1
O=C(NCCc1ccccc1)[C@H]1[C@H](CO)[C@H]2Cn3c(cccc3=O)[C@@H]1N2C(=O)C1CCCC1	/	0	3	-3	/	-4
COCCCN1C(=O)C(=O)/C(=C(/O)c2ccc(S(=O)(=O)N3CCCCC3)cc2)C1c1ccc(O)cc1 (stereo not drawn)	-5	43*	4	3	3	0
CCCCCn1c(SCC(=O)OCC)nc2cc(C(=O)N3CCC(C(N)=O)CC3)ccc2c1=O	6	/	7	/	-2	2
CC(C)c1[nH]nc2c1C(c1ccc(OC(=O)c3ccco3)cc1)C(C#N)=C(N)O2 (stereo not drawn)	-1	0	/	-27*	/	/
Cc1cc(/C=C(/C#N)C(=O)Nc2ccccc2)c(C)n1-c1cccnc1	31	/	-3	-4	/	-3
COc1ccc2c(c1)[N+](C)(C)C(C)(C)C=C2C	6	43*	-4	15	/	-4
